An excerpt weighted towards active compounds, which were near 4.2% of everything screened.
KCC2 mod: KCC2 (human) Cl- transport modulation; KCC2 cells, thallium flux FluoZin-2 fluorescence; B-score of Tl+ flux slope (higher = more flux/activation; lower = inhibition) at 10 µM; 190,000 compounds, 2.2% hits;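 active = thallium flux slope and its plate-corrected score both differing from the plate sample mean at a set confidence after two filtering rounds, in either direction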;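 note: slope of fluorescence scaled to starting intensity during 10 to 20 s after thallium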
SUMO Mot1 rescue: SUMOylation pathway inhibition by Mot1-301 growth rescue | S. cerevisiae Mot1-301 growth rescue, ATP luminescence, 38.5C; percent above DMSO median, 100 means doubled | growth rescue, % at 18.8 µM | 320,000 compounds, 1% hits | AID 2716;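 active = every valid replicate shows activation above 250% relative to neutral control wells; inactive = the rest, any valid replicate at or below 250%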;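 note: OY570 slx delta 5 strain wells were the positive control but not used for scaling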
KCNQ1 act: potentiators or activators of human KCNQ1 potassium channel. P51787. CHO-K1 KCNQ1, thallium flux FluxOR fluorescence; stronger effect = higher value. B-score at 10 µM. 310,000 compounds, 0.35% hits. AID 2648;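 active = fluorescence ratio B-score, a plate-corrected score, at least three library SD, with initial intensity B-score within 5 SD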
Target sequence (P51787 whole entry, looked up): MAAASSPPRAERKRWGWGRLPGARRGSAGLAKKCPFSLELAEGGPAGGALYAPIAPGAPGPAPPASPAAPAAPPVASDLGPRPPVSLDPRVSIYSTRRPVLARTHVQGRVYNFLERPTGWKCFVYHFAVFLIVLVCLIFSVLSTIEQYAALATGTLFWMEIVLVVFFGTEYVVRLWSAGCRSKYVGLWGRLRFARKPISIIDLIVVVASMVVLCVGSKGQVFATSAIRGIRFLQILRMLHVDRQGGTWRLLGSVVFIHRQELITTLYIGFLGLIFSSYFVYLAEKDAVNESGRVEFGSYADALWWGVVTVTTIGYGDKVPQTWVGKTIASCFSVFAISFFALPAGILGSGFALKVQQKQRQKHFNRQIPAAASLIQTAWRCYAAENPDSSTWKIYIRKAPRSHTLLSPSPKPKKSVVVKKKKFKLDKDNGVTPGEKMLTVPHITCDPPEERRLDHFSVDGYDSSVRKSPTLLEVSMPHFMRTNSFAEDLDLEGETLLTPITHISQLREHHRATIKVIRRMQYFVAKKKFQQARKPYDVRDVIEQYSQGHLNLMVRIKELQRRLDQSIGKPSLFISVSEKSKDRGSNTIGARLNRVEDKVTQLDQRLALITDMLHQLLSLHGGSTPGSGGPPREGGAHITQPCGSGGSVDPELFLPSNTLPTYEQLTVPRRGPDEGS
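System: CHO-K1 cells stably expressing KCNQ1 / Medium: assay buffer for compound exposure, DMSO matched across wells / Reagent: thallium- and potassium-containing depolarizing buffer / Compound: one concentration, matched DMSO / Incubation: 20 min compound pretreatment at room temperature / Measured by: kinetic FluxOR fluorescence, 10 s baseline plus 110 s post-stimulus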
KCNQ1 inh: human KCNQ1 channel inhibition. 310,000 compounds, 1.3% hits. B-score at 10 µM. CHO-K1 KCNQ1, FluxOR thallium flux fluorescence; stronger effect = higher value. P51787. AID 2642;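 active = compounds whose thallium flux B-score, printed positive for inhibition, exceeds three library SD while starting fluorescence stays within three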;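 note: channel opened by potassium depolarization with thallium stimulus after 20 min compound exposure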
hERG protect: shields human hERG channel from block by proarrhythmic agents; Q12809; CHO-hERG, FluxOR thallium flux, dofetilide IC70 present; activation (rescue from dofetilide block), less the hit threshold, % at 10 µM; 310,000 compounds, 0.51% hits; AID 1511;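 active = activation above the mean of controls blocked by dofetilide plus 5 SD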;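 note: thallium influx through hERG after potassium depolarization seen as dye fluorescence rise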
AI-2 QS mod: modulates the Vibrio harveyi AI-2 quorum sensing system. Vibrio harveyi JMH597 AI-2 luminescence/OD600 ratio, 9 h; stronger effect = lower value; strain lacks LuxN and CqsS sensors; 0 = neutral-control median. activity change, % at 7.5 µM. 300,000 compounds, 0.4% hits. AID 2094; in the data active = activity change below about -75%, passing the limit was not always enough; inconclusive = no clear call, values can overlap the other calls;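 note: luminescence divided by OD600 gain over 9 h not by final OD600 alone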
KCC2 secondary: KCC2 (human) modulation, secondary assay; shares compounds with KCC2 mod; HEK293-KCC2, thallium flux, FluoZin2 fluorescence; stronger effect = higher value; normalised thallium flux (F/F0 slope) at 10 µM; 3,700 compounds, 15% hits; AID 1713;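 active = thallium flux slope above the same plate's solvent-only control mean plus 3 SD; inconclusive = the two replicate wells disagree; inactive = no significant difference from solvent-only control wells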
KCC2 bumet counter: bumetanide-insensitive thallium flux in KCC2 cells with ouabain, counter-screen; shares compounds with KCC2 mod; HEK293-KCC2 + bumetanide/ouabain, thallium flux FluoZin2; stronger effect = higher value; normalized thallium flux at 10 µM; 3,700 compounds, 49% hits; AID 1714;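 active = thallium entry rate above the same plate's blocked-transporter control wells by more than 3 SD; inconclusive = the two repeat wells disagree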;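 note: raw slope of fluorescence over initial fluorescence between 10 and 20 s after thallium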
KCC2 secondary2: confirmation of human KCC2 transport modulators | shares compounds with KCC2 mod | HEK293-KCC2, thallium flux FluoZin2 fluorescence; actives lie on both sides; F/F0 rise rate, 10–20 s post-thallium | normalized thallium flux at 10 µM | 3,700 compounds, 23% hits | AID 1715;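 active = thallium flux slope more than 3 SD above or below the plate's solvent-only control mean, mostly below; inconclusive = the two repeat wells disagreed; inactive = no significant shift from solvent-only controls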;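 note: raw slope with 0.1% DMSO as baseline and bumetanide as block control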
HEK counter1: counter-screen for KCC2 modulators: effect in parental HEK293 cells. shares compounds with KCC2 mod. thallium flux FluoZin2, ouabain; baseline-ratio fluorescence slope, 10–20 s after thallium. thallium flux rate (normalised fluorescence) at 10 µM. 3,700 compounds, 46% hits;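 active = thallium flux rate significantly above the same plate's solvent-only control wells, beyond their mean plus 3 SD; inconclusive = the two replicate wells gave conflicting results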
KCC2 retest ouab: KCC2 (human) modulation, ouabain retest. shares compounds with KCC2 mod. HEK293-KCC2, thallium flux FluoZin2 fluorescence; bidirectional: low = inhibitor, high = activator. raw Tl+ flux slope (below DMSO = inhibition, above = activation) at 10 µM. 3,700 compounds, 48% hits. AID 1717;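 active = thallium flux slope beyond 3 SD from same-plate DMSO control mean in most replicates, usually higher, sometimes lower; inconclusive = repeat tests gave conflicting results; inactive = no significant difference from controls in most replicates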;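 note: slope of initial-normalized fluorescence between seconds 10 and 20 after thallium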
HEK counter2: acts in parental HEK cells, second KCC2 counter-screen | shares compounds with KCC2 mod | HEK293 parental, thallium flux FluoZin-2 fluorescence slope | thallium flux slope at 10 µM | 3,700 compounds, 33% hits | AID 1718;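 active = thallium flux slope above the same plate's solvent-control mean plus 3 SD in both duplicate wells; inconclusive = duplicate wells that disagreed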;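 note: run without ouabain in cells lacking the KCC2 cotransporter; slope of fluorescence scaled to its starting value between 10 and 20 s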
Starred values were filed as active, the others as inactive; i = inactive; ? = inconclusive; nt = no result shown.

SMILES | KCC2 mod | SUMO Mot1 rescue | KCNQ1 act | KCNQ1 inh | hERG protect | AI-2 QS mod | KCC2 secondary | KCC2 bumet counter | KCC2 secondary2 | HEK counter1 | KCC2 retest ouab | HEK counter2
c1ccc(-c2nnc(-c3ccccc3)o2)cc1 | -0.092 | -9 | i | i | -8 | 12 | nt | nt | nt | nt | nt | nt
CCOc1ccc2nc(SC3CC(=O)N(c4cccc(OC)c4)C3=O)sc2c1 (configuration not stated) | 4.7* | 214 | i | i | -1 | 29 | 0.024* | 0.015* | 0.033 | 0.0093* | 0.022* | ?
Cc1cccc(OCC(=O)Oc2ccc(Cl)cc2)c1 | nt | -9 | i | i | -5 | 26 | nt | nt | nt | nt | nt | nt
Cc1ccc(C)c(C(=O)OCC(=O)Nc2cccc(S(=O)(=O)N3CCCCC3)c2)c1 | nt | -3 | nt | nt | nt | nt | nt | nt | nt | nt | nt | nt
CCSc1nnc(-c2cc(Br)ccc2N=Cc2c(C)[nH]n(-c3ccccc3)c2=O)c(=O)[nH]1 | 4.6* | -11 | i | i | -12 | 4 | 0.0067 | 0.014* | 0.028 | 0.013* | 0.02 | 0.012*
CCCCOCP(=O)(CC)COCCCC | 0.084 | 7 | i | i | -8 | 23 | nt | nt | nt | nt | nt | nt
CC(=O)c1ccc(N2CCN(C(=O)C3CCN(S(=O)(=O)c4cccs4)CC3)CC2)cc1 | nt | 1 | i | i | -3 | 8 | nt | nt | nt | nt | nt | nt
O=C(c1ccc(COc2ccccc2Cl)o1)N1CCN(Cc2ccc3c(c2)OCO3)CC1 | -1.6 | -9 | i | i | -12 | 9 | 0.007 | 0.0056 | 0.029 | 0.0062 | ? | 0.01
O=C(COC(=O)COc1ccc(Br)cc1)NCc1ccccc1 | nt | 2 | nt | nt | nt | nt | nt | nt | nt | nt | nt | nt
CCN(CC(=O)NC(C)(C)C)C(=O)COc1c(Cl)cc(Cl)c2ccc(C)nc12 | 88* | 81 | i | i | -14 | -81* | 0.02* | 0.11* | 0.036 | ? | 0.09* | ?
CC(C)On1c(SCC(=O)N(C)C)nc2ccccc2c1=O | -0.62 | -30 | i | i | -12 | 0 | nt | nt | nt | nt | nt | nt
CCCc1c(O)nc(SCCN(CC)CC)n(C(=O)c2ccccc2)c1=O | -0.37 | 1 | i | i | -3 | 6 | nt | nt | nt | nt | nt | nt
Nc1c(C(=O)CSc2nc3ccccc3o2)c(=O)[nH]c(=O)n1C1CC1 | nt | 11 | nt | nt | nt | nt | nt | nt | nt | nt | nt | nt
Cc1nc2cc(C(=O)N3c4ccccc4CC3C)ccc2s1 (configuration not stated) | nt | 180 | i | i | -8 | 5 | ? | 0.0058 | 0.029 | 0.0066 | 0.02* | ?
COc1ccccc1/C=C/C=N/n1c(-c2ccc(F)cc2)n[nH]c1=S | 5.3* | -2 | i | i | -10 | 9 | 0.01 | 0.015* | 0.034 | 0.011* | 0.023 | 0.011
CC(=O)CCc1c(C)[nH]c2ccccc2c1=O | 0.88 | -13 | i | i | -1 | 19 | nt | nt | nt | nt | nt | nt
COc1ccc(OC)c2sc(NNC(=O)COc3ccccc3)nc12 | 3.4* | nt | i | i | -13 | 24 | 0.0074 | 0.012* | 0.031 | 0.011* | ? | 0.013*
COc1ccc(/C=C/C(=O)NC(=S)NNC(=O)Cc2cccs2)cc1 | 1.8 | nt | i | i | -13 | 27 | nt | nt | nt | nt | nt | nt
COC(=O)Cc1ccc(NC(=S)N2CCN(CCO)CC2)cc1 | nt | 126 | i | i | -7 | 10 | nt | nt | nt | nt | nt | nt
CC(C)n1c(NCc2nc3ccccc3n2C)nc2ccccc21 | nt | 3 | i | i | -24 | 6 | 0.0078 | 0.0057 | 0.032 | 0.007 | 0.017 | ?
CC(=O)NCC1CCCN(c2nc3nonc3nc2N(C)Cc2ccccc2)C1 (configuration not stated) | -7* | -6 | i | i | -2 | 19 | 0.0098 | 0.0065 | 0.029* | 0.0044 | 0.016* | 0.012
C(=N\NC1=Nc2cccc3cccc1c23)/c1ccccn1 | -4.4* | nt | i | i | -25 | 27 | ? | 0.005 | 0.027 | 0.0061 | 0.016* | 0.0094
Cc1ccc(-c2csc(NC(=S)NC(=O)c3ccco3)n2)cc1 | 32* | -9 | 28* | i | -5 | 35 | 0.016* | 0.047* | 0.032 | 0.028* | 0.039* | 0.013*
Cc1ccc(-c2n[nH]c(=O)c3ccccc23)cc1S(=O)(=O)NCCN1CCOCC1 | 0.32 | 4 | i | i | -8 | 14 | 0.009 | 0.0087* | 0.032 | 0.0088* | 0.023 | ?
CCN=c1scc(-c2ccc3c(c2)NC(=O)CO3)n1N=C1CCCC1 | -1.4 | 1 | i | i | -16 | 13 | nt | nt | nt | nt | nt | nt
COc1ccc(C2/C=C\CN(C(=O)CC(C)C)CC(=O)N2Cc2ccc(F)cc2)cc1 (configuration not stated) | -3* | nt | i | i | -11 | 8 | 0.016 | 0.0034 | 0.025* | 0.0059* | 0.015 | 0.0087
O=C(CSc1nnc(-c2ccco2)n1Cc1ccccc1)c1ccccc1 | -8.2* | 9 | i | i | -13 | 23 | 0.0066 | 0.0047 | ? | ? | 0.015* | 0.01
CCOc1ccccc1NS(=O)(=O)c1cccc2nsnc12 | 2.9 | -13 | i | i | -7 | 9 | nt | nt | nt | nt | nt | nt
O=C(Cn1cnc2c(nnn2Cc2ccc(F)cc2)c1=O)N1CCCCC1 | nt | -8 | i | i | -11 | 17 | 0.0076 | 0.0057 | 0.03 | 0.0085 | 0.014* | 0.012
